Our source for the MIC99 and Selectivity index values is ChEMBL document CHEMBL1141647, “Novel ofloxacin derivatives: synthesis, antimycobacterial and toxicological evaluation” (Bioorg Med Chem Lett, 2008).

Each structure is given as a SMILES string. Values after ≈ are worked out from the molar mass of the structure shown.

In the first assay the test system is Mycobacterium tuberculosis. Put plainly: Antimycobacterial activity against multidrug resistant Mycobacterium tuberculosis by agar dilution method. The class given is functional. In outline: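 MIC99 was taken as the lowest concentration giving complete inhibition of bacterial growth.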
One may read the MIC99 as an inhibitory concentration at the 99% level, which refers to growth in some studies and to a panel of isolates in others. In turn, `CC1COc2c(N3CCN(C)C(c4ccccc4)C3)c(F)c([N+](=O)[O-])c3c(=O)c(C(=O)O)cn1c23` (stereo not given) showed an MIC99 of 3.23 µM (≈ 1.56 µg/mL).
Same read-out and setting: then `COc1cc2c(cc1OC)CN(c1c(F)cc3c(=O)c(C(=O)O)cn4c3c1OCC4C)CC2` (stereo not given), with 3.43 µM (≈ 1.56 µg/mL); and `CC1COc2c(N3CCn4cc(C(=O)O)nc4C3)c(F)c([N+](=O)[O-])c3c(=O)c(C(=O)O)cn1c23` (stereo not given), with 0.09 µM (≈ 0.0426 µg/mL); and `CC1COc2c(N3CCN(C(c4ccccc4)c4ccc(Cl)cc4)CC3)c(F)c([N+](=O)[O-])c3c(=O)c(C(=O)O)cn1c23` (stereo not given), with 2.63 µM (≈ 1.56 µg/mL).
On the same count and under the same terms, under `CC1COc2c(N3CCC4(CC3)OCCO4)c(F)c(N)c3c(=O)c(C(=O)O)cn1c23` (stereo not given) stands 3.72 µM (≈ 1.56 µg/mL).
`CC1COc2c(N3CCc4ccccc4C3C(=O)NC(C)(C)C)c(F)cc3c(=O)c(C(=O)O)cn1c23` (stereo not given) showed an MIC99 of 3.16 µM (≈ 1.56 µg/mL).
Still for that read-out and setting: then `NNC(=O)c1ccncc1` [ISONIAZID], with 45.6 µM (≈ 6.25 µg/mL); and `CC1COc2c(N3CCC(n4c(=O)[nH]c5cc(Cl)ccc54)CC3)c(F)c([N+](=O)[O-])c3c(=O)c(C(=O)O)cn1c23` (stereo not given), with 0.34 µM (≈ 0.19 µg/mL).
In turn, `CC1COc2c(N3CCN(C(=O)c4ccco4)CC3)c(F)c([N+](=O)[O-])c3c(=O)c(C(=O)O)cn1c23` (stereo not given) registered an MIC99 of 1.6 µM (≈ 0.778 µg/mL).
On the same count and under the same terms, then `CC1CN(c2c(F)c([N+](=O)[O-])c3c(=O)c(C(=O)O)cn4c3c2OCC4C)CC(C)O1` (stereo not given), with 3.7 µM (≈ 1.56 µg/mL); and `CC1COc2c(N3CCSCC3)c(F)cc3c(=O)c(C(=O)O)cn1c23` (stereo not given), with 8.59 µM (≈ 3.13 µg/mL).
Same read-out and setting: then `CC1COc2c(N3CCc4ccccc4C3C(=O)NC(C)(C)C)c(F)c([N+](=O)[O-])c3c(=O)c(C(=O)O)cn1c23` (stereo not given), with 1.45 µM (≈ 0.781 µg/mL).
Same read-out and setting: under `CC1COc2c(N3CCC4(CC3)OCCO4)c(F)cc3c(=O)c(C(=O)O)cn1c23` (stereo not given) stands 0.09 µM (≈ 0.0364 µg/mL); under `CC1COc2c(N3CCSCC3)c(F)c([N+](=O)[O-])c3c(=O)c(C(=O)O)cn1c23` (stereo not given), 1.91 µM (≈ 0.782 µg/mL).
The compound `CC1COc2c(N3CCN(C)CC3)c(F)cc3c(=O)c(C(=O)O)cn1c23` (stereo not given) [OFLOXACIN] returned an MIC99 of 34.6 µM (≈ 12.5 µg/mL).
The compound `CC1COc2c(N3CCn4cc(C(=O)O)nc4C3)c(F)cc3c(=O)c(C(=O)O)cn1c23` (stereo not given) gave an MIC99 of 0.44 µM (≈ 0.188 µg/mL).
`CC1COc2c(N3CCC(n4c(=O)[nH]c5cc(Cl)ccc54)CC3)c(F)cc3c(=O)c(C(=O)O)cn1c23` (stereo not given) yielded an MIC99 of 0.76 µM (≈ 0.39 µg/mL).
Same read-out and setting: then `CC1CN(c2c(F)cc3c(=O)c(C(=O)O)cn4c3c2OCC4C)CC(C)O1` (stereo not given), with 8.3 µM (≈ 3.12 µg/mL).
Same read-out and setting: then `CC1COc2c(N3CCn4cc(C(=O)O)nc4C3)c(F)c(N)c3c(=O)c(C(=O)O)cn1c23` (stereo not given), with 1.76 µM (≈ 0.78 µg/mL); and `CC1COc2c(N3CCC(O)(c4ccc(Cl)cc4)CC3)c(F)c([N+](=O)[O-])c3c(=O)c(C(=O)O)cn1c23` (stereo not given), with 3.01 µM (≈ 1.56 µg/mL); and `CC1COc2c(N3CCC4(CC3)OCCO4)c(F)c([N+](=O)[O-])c3c(=O)c(C(=O)O)cn1c23` (stereo not given), with 0.09 µM (≈ 0.0404 µg/mL).
`CC1COc2c(N3CCN(C(=O)C4COc5ccccc5O4)CC3)c(F)c([N+](=O)[O-])c3c(=O)c(C(=O)O)cn1c23` (stereo not given) came in with an MIC99 of 1.41 µM (≈ 0.782 µg/mL).
`COc1cc2c(cc1OC)CN(c1c(F)c([N+](=O)[O-])c3c(=O)c(C(=O)O)cn4c3c1OCC4C)CC2` (stereo not given) registered an MIC99 of 3.12 µM (≈ 1.56 µg/mL).
Still for that read-out and setting: then `CC1COc2c(N3CCN(Cc4ccc5c(c4)OCO5)CC3)c(F)c([N+](=O)[O-])c3c(=O)c(C(=O)O)cn1c23` (stereo not given), with 5.95 µM (≈ 3.13 µg/mL).

Test system in a further assay: not listed separately
Put plainly: Selectivity index, Ratio of IC50 for human Vero cells to MIC99 for multidrug resistant Mycobacterium tuberculosis. The class given is functional.
With `CC1COc2c(N3CCn4cc(C(=O)O)nc4C3)c(F)c([N+](=O)[O-])c3c(=O)c(C(=O)O)cn1c23` (stereo not given), the Selectivity index is greater than 1467.
